Laboratory results as given in PubChem BioAssay.
Calls of active or inactive are those of the source.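 How the source made its calls, unless noted: active means fluorescence slope higher than the sample average by over 3 SD (cut at about -0.22 in these data, passing the limit was not always enough); inactive means the rest.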

Key:
[1] = inhibitors of TNFa-induced NFkB p65 translocation, primary screen, imaging, HUVEC, MLSMR starter and 10KST1 sets (AID 438;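 active means inhibition above 20% together with a positive visual image hit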;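 further: compound added about 3h40 before a 20 min TNFalpha stimulation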;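 on inhibition: signal is the nuclear over cytoplasmic p65 intensity ratio per well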); details: HUVEC TNFa-induced p65 nuclear translocation; cell count: measured here: nuclei count (cytotoxicity indicator), at 2.08 µM; inhibition: at 2 µM, stronger effect = higher value, 0% TNFa-plus-vehicle, 100% no-TNFa wells
[2] = reduction of polyQ htt aggregates in cells – imaging, exon1htt(103Q)mCFP cells, high-content imaging, primary screen (AID 483;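 active means visual image review flags a hit and inhibition of aggregation exceeds 20%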;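 further: compound exposure lasted 3 days before fixation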;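 on nuclei count: percent of the per-plate median nuclei count of sample wells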); details: exon1htt(103Q)mCFP cell line, aggregate imaging, at 2 µM; inhibition of aggregation: stronger effect = higher value; nuclei count: measured here: cell count, toxicity
[3] = endothelial E-selectin expression blockers – imaging, HUVEC, immunofluorescence, MLSMR starter and 10KST1 sets, primary screen (AID 487;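 active means visually confirmed hit in the image check and inhibition above 20%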;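 on inhibition: signal is fraction of cell area covered by stained E-selectin grains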;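 on nuclei count: 100% = median nuclei count of all wells on the same plate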); details: HUVEC TNFalpha-induced E-selectin immunofluorescence imaging, at 2 µM; inhibition: stronger effect = higher value; nuclei count: measured here: cell number, toxicity
[4] = biological target: Voltage-gated potassium channel subunit beta-2 (Rattus norvegicus) (UniProt P62483); assay: inhibitors of rat Kvbeta2 reductase activity – biochemical, NADPH fluorescence, primary screen (AID 622); details: recombinant KvBeta, 4-cyanobenzaldehyde reduction, at 10 µM, stronger effect = higher value;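 further: slope of raw intensity against log time taken from 70 to 1610 s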
Sequence of Voltage-gated potassium channel subunit beta-2 (Rattus norvegicus) (P62483 whole entry, looked up): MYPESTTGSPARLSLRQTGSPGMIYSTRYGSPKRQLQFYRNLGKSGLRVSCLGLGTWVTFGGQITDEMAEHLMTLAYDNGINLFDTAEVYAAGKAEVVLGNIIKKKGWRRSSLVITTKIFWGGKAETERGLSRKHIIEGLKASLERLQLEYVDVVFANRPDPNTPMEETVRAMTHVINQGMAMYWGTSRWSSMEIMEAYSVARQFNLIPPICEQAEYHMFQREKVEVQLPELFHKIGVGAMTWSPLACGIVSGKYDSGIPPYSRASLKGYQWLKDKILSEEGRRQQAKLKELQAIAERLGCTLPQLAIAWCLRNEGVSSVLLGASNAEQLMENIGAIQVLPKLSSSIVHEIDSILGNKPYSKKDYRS

[5] = biological target: Voltage-gated potassium channel subunit beta-2 (Rattus norvegicus) (UniProt P62483); assay: enhancers of rat Kvbeta2 NADPH turnover – biochemical, NADPH fluorescence, primary screen (AID 623;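 active means NADPH fluorescence slope more negative than the mean of all samples by about 3 SD, 99.7% confidence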;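 further: fluorescence intensity change per second fitted from 20 to 320 s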); details: Recombinant KvBeta, NADPH fluorescence decrease slope, 10 min; at 10 µM; stronger effect = lower value
[6] = biological target: Muscarinic acetylcholine receptor M4 (Homo sapiens) (UniProt P08173); assay: M4-linked GIRK flux change, two-sided – cell-based, HEK293 M4/GIRK, thallium flux, BTC-AM, M4 allosteric agonist project, primary screen (AID 625;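 active means fluorescence slope after compound addition differing from the mean of all tested samples at 99.7% confidence, mostly higher but some lower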;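 further: thallium influx through GIRK channels coupled to M4 in HEK293 cells with BTC-AM dye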); details: at 10 µM, actives lie on both sides
Sequence of Muscarinic acetylcholine receptor M4 (Homo sapiens) (P08173 whole entry, looked up): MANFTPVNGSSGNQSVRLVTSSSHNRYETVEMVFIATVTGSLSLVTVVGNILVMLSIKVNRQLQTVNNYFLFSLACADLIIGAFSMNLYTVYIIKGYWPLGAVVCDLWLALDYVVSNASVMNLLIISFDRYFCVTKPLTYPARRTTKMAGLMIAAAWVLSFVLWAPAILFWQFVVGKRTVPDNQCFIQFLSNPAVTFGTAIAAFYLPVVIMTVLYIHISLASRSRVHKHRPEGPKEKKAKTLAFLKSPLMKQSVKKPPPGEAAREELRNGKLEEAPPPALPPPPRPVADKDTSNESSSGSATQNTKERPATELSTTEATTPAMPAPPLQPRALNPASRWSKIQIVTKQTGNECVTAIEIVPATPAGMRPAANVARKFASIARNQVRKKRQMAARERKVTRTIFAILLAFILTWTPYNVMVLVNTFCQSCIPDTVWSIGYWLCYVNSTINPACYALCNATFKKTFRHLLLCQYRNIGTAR
How it was run: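 System: HEK293 cells with M4 receptor and GIRK channels | Incubation: Cells overnight at 37 °C, BTC-AM loading 1 h, reads 2 min total | Technique: Kinetic BTC-AM fluorescence sampled at 1 Hz, 10 s pre-addition baseline | Measure: Post-addition slope, 15–24 s, of baseline-normalized fluorescence | Control set: Carbachol positive, DMSO negative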

[7] = blockers of RIG-like receptor reporter activation – cell-based, Sendai virus stimulus, luciferase, 10K MLSCN set, TLR/RLR signaling modifier project, primary screen (AID 602276;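 active means inhibition at or above 50% at 10 µM; inactive means inhibition below 50%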;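 further: firefly luciferase from ISG56 promoter only with Renilla not read in this screen; 0% = Sendai virus plus DMSO and 100% = medium plus DMSO without virus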); details: HEK293 RL24 IRF3 luciferase reporter, at 10 µM, stronger effect = higher value
[8] = TLR3 IRF3 reporter activation blockers – cell-based, poly I:C stimulus, luciferase, 10K MLSCN set, primary screen (AID 602277;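 active means inhibition of the reporter signal at or above 50%; inactive means inhibition below 50%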); details: HEK293-TLR3 RL24 IRF3 luciferase reporter, at 10 µM, stronger effect = higher value

Row | Compound | cell count [1] | inhibition [1] | inhibition of aggregation [2] | nuclei count [2] [%] | inhibition [3] | nuclei count [3] [%] | fluorescence slope [4] | NADPH fluorescence slope [5] | fluorescence slope [6] | inhibition [7] | inhibition [8]
1 | O=C(c1cn(-c2ccccc2)nc1-c1cccs1)N1CCN(c2ccccn2)CC1 | 465 | -10.8% (inactive) | 11.5% (inactive) | 84.1 | -83% (inactive) | 150 | -0.421 (inactive) | 4e-05 (inactive) | 0.00586 (inactive) | 6.18% (inactive) | -18.9% (inactive)
2 | COc1ccc2nc(NC(=O)CSc3nnc(-c4ccoc4C)n3C)sc2c1 | 392 | 9.9% (inactive) | -2.4% (inactive) | 97.8 | -28.8% (inactive) | 104 | -0.563 (inactive) | -2.5e-05 (inactive) | 0.00441 (inactive) | -11.5% (inactive) | -48.5% (inactive)
3 | COC(=O)Cc1[nH]nc2c1C(C1C=CCCC1)C(C#N)=C(N)O2 (centres undefined) | 592 | 5.7% (inactive) | 7.6% (inactive) | 90.6 | -0.2% (inactive) | 117 | -0.41 (inactive) | 2.6e-05 (inactive) | 0.00509 (inactive) | 18.7% (inactive) | 26.3% (inactive)
4 | CCn1c(SCC(=O)Nc2ccc(C(C)=O)cc2)nc2ccccc21 | 227 | 14.4% (inactive) | -7.2% (inactive) | 101 | -2.2% (inactive) | 98.3 | -0.453 (inactive) | -0.000344 (inactive) | 0.00502 (inactive) | -13% (inactive) | -19.9% (inactive)
5 | O=c1cc(-c2ccccc2)[nH]c2nc3ccccc3n12 | 302 | -1.2% (inactive) | 15.1% (inactive) | 99.6 | -4.8% (inactive) | 96.2 | -0.422 (inactive) | 2.4e-05 (inactive) | 0.00541 (inactive) | 40.6% (inactive) | 27% (inactive)
6 | Cn1c(-c2ccc(F)cc2)cnc1NCc1ccccc1 | 710 | -2.3% (inactive) | 21% (inactive) | 74.6 | -25.9% (inactive) | 125 | -0.471 (inactive) | -3e-06 (inactive) | 0.0028 (inactive) | 6.58% (inactive) | -8.43% (inactive)
7 | COC(=O)c1cccc(NC(=O)C2COc3ccccc3O2)c1C (centres undefined) | 349 | -3.3% (inactive) | 13.6% (inactive) | 102 | -10.1% (inactive) | 96.5 | -0.508 (inactive) | -1.7e-05 (inactive) | 0.0049 (inactive) | -2.98% (inactive) | -15.7% (inactive)
8 | CC(C)N(C=O)C1(C(=O)NC2CCCCC2)CCCCC1 | 584 | -6.3% (inactive) | 15.2% (inactive) | 114 | -9.4% (inactive) | 113 | -0.551 (inactive) | -4.6e-06 (inactive) | 0.00567 (inactive) | 10.2% (inactive) | 13.5% (inactive)
9 | Cc1nc2ccc(NC(=O)N3CCC(c4ccccc4)C3)cc2nc1C (centres undefined) | 551 | 4.3% (inactive) | 9.2% (inactive) | 106 | 20.7% (inactive) | 68.5 | -0.0383 (inactive) | 9.4e-06 (inactive) | 0.00546 (inactive) | -0.553% (inactive) | -40.6% (inactive)
10 | COc1ccccc1N1CCN(C(=O)CCNS(=O)(=O)c2ccc3c(c2)CCC(=O)N3)CC1 | 556 | -18.8% (inactive) | -1.4% (inactive) | 123 | -31.1% (inactive) | 102 | -0.39 (inactive) | -1.7e-05 (inactive) | 0.00579 (inactive) | 5.92% (inactive) | 13.8% (inactive)
11 | Nc1ccc(Sc2nnnn2-c2ccccc2)c(Cl)c1 | 312 | -5.1% (inactive) | 8% (inactive) | 108 | -4% (inactive) | 78.5 | -0.468 (inactive) | -3.4e-05 (inactive) | 0.00613 (inactive) | 8.66% (inactive) | 13% (inactive)
12 | O=C(Nc1cc(C(F)(F)F)ccc1Cl)c1cc(C2CC2)on1 | 404 | -3.9% (inactive) | -8.1% (inactive) | 102 | -25.8% (inactive) | 61.5 | -0.45 (inactive) | -5.4e-05 (inactive) | 0.00518 (inactive) | 21.5% (inactive) | 27.4% (inactive)
13 | Cc1nc2nc(Cc3ccccc3)[nH]n2c(=O)c1Cc1ccccc1 | 351 | -3.3% (inactive) | -11.2% (inactive) | 97 | -62.2% (inactive) | 96.1 | -0.576 (inactive) | -4.3e-05 (inactive) | 0.0029 (inactive) | 9.12% (inactive) | 15.7% (inactive)
14 | CCOC(=O)C1CCCN(C(=O)c2cc(=O)c3ccccc3o2)C1 (centres undefined) | 376 | -18.9% (inactive) | -28.1% (inactive) | 114 | -38.4% (inactive) | 98.7 | -0.426 (inactive) | 2.6e-05 (inactive) | 0.00575 (inactive) | 14.5% (inactive) | 19.9% (inactive)
